Most compounds without a hit are left out; they make up all but 3.1% or so of the library.
hERG protect: hERG (human) protection from proarrhythmic block | CHO-hERG, FluxOR thallium flux, dofetilide IC70 present | 0.51% of 310,000 active | activation (rescue from dofetilide block), less the hit threshold, % at 10 µM | Q12809 | AID 1511;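 active = activation above the mean of controls blocked by dofetilide plus 5 SD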;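 note: thallium influx through hERG after potassium depolarization seen as dye fluorescence rise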
KCNQ1 block: human KCNQ1 channel inhibition | B-score at 10 µM | 1.3% of 310,000 active | P51787 | CHO-K1 KCNQ1, FluxOR thallium flux fluorescence; stronger effect = higher value;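 active = compounds whose thallium flux B-score, printed positive for inhibition, exceeds three library SD while starting fluorescence stays within three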;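 note: channel opened by potassium depolarization with thallium stimulus after 20 min compound exposure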
KCNK3 block: human KCNK3 channel inhibition, primary screen; O14649; B-score at 10 µM; CHO-KCNK3 thallium flux, FluxOR fluorescence; stronger effect = lower value; 0.84% of 340,000 active;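 active = B-score under library mean minus 4 SD, starting fluorescence ratio at most library mean plus 5 SD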;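 note: more negative B-score means stronger inhibition of thallium flux through KCNK3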
KCNQ1 pot: potentiates or activates the human KCNQ1 potassium channel; P51787; CHO-K1 KCNQ1, thallium flux FluxOR fluorescence; stronger effect = higher value; B-score at 10 µM; 0.35% of 310,000 active;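 active = fluorescence ratio B-score, a plate-corrected score, at least three library SD, with initial intensity B-score within 5 SD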
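Assay system: stable KCNQ1 CHO-K1 line; medium: assay buffer, equal DMSO in all wells; timing: 90 min dye loading and 20 min compound exposure, both at room temperature; technique: kinetic FluxOR thallium fluorescence, 10-s 1-Hz baseline, 110-s post-stimulus read; read-out basis: B score of baseline-normalized fluorescence ratio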
KCNK9 inh: human KCNK9 channel inhibition. HEK293 KCNK9, FluxOR thallium flux fluorescence; stronger effect = lower value. Q9NPC2. B-score at 10 µM. AID 488922. 1.2% of 310,000 active;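 active = ratio B-score over 3 SD below the library mean, with starting fluorescence within 5 SD of its mean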;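 note: negative B-score means less thallium flux so channel inhibition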
Target sequence (Q9NPC2 whole entry, looked up): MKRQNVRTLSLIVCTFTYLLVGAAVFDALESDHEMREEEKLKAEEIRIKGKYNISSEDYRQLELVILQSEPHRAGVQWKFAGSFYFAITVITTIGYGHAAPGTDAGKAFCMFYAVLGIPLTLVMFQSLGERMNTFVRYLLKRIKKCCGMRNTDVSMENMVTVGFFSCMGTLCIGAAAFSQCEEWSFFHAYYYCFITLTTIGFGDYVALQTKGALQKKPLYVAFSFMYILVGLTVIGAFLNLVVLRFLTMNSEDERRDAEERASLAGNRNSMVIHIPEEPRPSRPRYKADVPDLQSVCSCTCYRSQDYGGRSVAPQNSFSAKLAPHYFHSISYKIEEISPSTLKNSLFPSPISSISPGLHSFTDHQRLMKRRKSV
KCNK9 block conf: confirmation of human KCNK9 potassium channel inhibitors. 43% of 4,900 active. HEK293 KCNK9 cells, FluxOR thallium flux fluorescence. inhibition, % at 10 µM. AID 492992. shares compounds with KCNK9 inh;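 active = thallium signal inhibited by more than 5 SD of the compound-free buffer control wells, on both duplicate plates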;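 note: 0% = assay buffer control wells without compound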
Kir21 sel: tests whether KCNK9 modulators also affect mouse Kir2.1; shares compounds with KCNK9 inh; Kir2.1 cells, FluxOR thallium flux fluorescence; inhibition, % at 10 µM; 4% of 4,900 active; AID 492993;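 active = thallium signal drop more than 5 SD beyond the mean of the no-compound control wells, seen in both duplicate plates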;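 note: signal is fluorescence rise after thallium addition divided by baseline fluorescence; plate controls were assay buffer only for no effect and full block by chlorpromazine control for full effect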
KCNK9 uninduced: non-induced cell nonspecific activity of KCNK9 modulators; shares compounds with KCNK9 inh; non-induced KCNK9-HEK293, FluxOR thallium flux; inhibition, % at 10 µM; 40% of 4,900 active;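 active = thallium signal drop beyond 5 SD of the untreated control mean, on both duplicate plates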;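 note: plate controls were buffer only IC0 wells for no effect and SID17386958 at its maximal inhibitory level for full effect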
KCNK3 inh conf: confirmation of human KCNK3 two-pore domain potassium channel inhibitors. shares compounds with KCNK3 block. CHO-KCNK3 thallium flux, FluxOR fluorescence; 0% buffer, 100% carvedilol maximal block. ratio percent of control, % at 10 µM. 99% of 2,400 active;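 active = ratio percent of control, averaged over triplicates, above buffer control mean plus 5 SD, cut at about 64% in these data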;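 note: ratio is the fluorescence rise from min to max over baseline after thallium stimulus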
KCNK3 noninduced: KCNK3 inhibitor counter-screen hit in non-induced cells; shares compounds with KCNK3 block; non-induced KCNK3 parental cells, FluxOR thallium flux; stronger effect = lower value; 40% of 2,400 active; thallium flux ratio (lower = more inhibition) at 10 µM; AID 651747;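 active = thallium flux ratio, averaged over three wells, more than 5 SD below the buffer control mean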;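 note: host cells are CHO cells without KCNK3 induction; ratio is peak minus trough fluorescence over baseline then normalized to buffer controls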
Active calls of the source: *; i = inactive; x = no result shown.

SMILES	hERG protect	KCNQ1 block	KCNK3 block	KCNQ1 pot	KCNK9 inh	KCNK3 inh conf	KCNK3 noninduced	others
COC(=O)c1ccccc1NC(=O)CC(=O)Nc1ccccc1C(=O)OC	-6	i	i	i	i	x	x
COC(=O)c1cc2sccc2n1Cc1nc(-c2cccc(Cl)c2)oc1C	-1	i	-8.7*	i	-8.5*	93*	i	KCNK9 block conf=28%*;Kir21 sel=i;KCNK9 uninduced=30%*
COc1cc(-c2nc(C(=O)NCC3CCCO3)cc3c2[nH]c2ccccc23)cc(OC)c1OC (stereo not given)	-30	i	i	i	i	x	x
Cc1cc(C=O)c(C)n1-c1ccc(NC2CCCC2)c([N+](=O)[O-])c1	-9	6*	-9.1*	i	-17*	122*	i	KCNK9 block conf=60%*;Kir21 sel=i;KCNK9 uninduced=37%*
COc1ccc(CN(C(=O)/C=C/c2ccccc2Cl)C2CCS(=O)(=O)C2)cc1 (stereo not given)	-8	i	-11*	i	-14*	103*	0.15*	KCNK9 block conf=49%*;Kir21 sel=i;KCNK9 uninduced=32%*
Cc1ccc(C(=O)COC(=O)c2ccc(O)cc2)cc1	-6	i	i	i	i	x	x
Cc1nc2c(=O)[nH]c3ccccc3c2o1	-5	i	i	i	i	x	x
C=CCC(=O)N1CCCC(CO)(Cc2ccc(F)cc2F)C1 (stereo not given)	-5	i	i	i	i	x	x
CCCn1c(=O)c(C(=O)Nc2ccccc2C(=O)OCC)c(O)c2ccccc21	-11	i	-8.9*	i	-9.2*	92*	i	KCNK9 block conf=54%*;Kir21 sel=i;KCNK9 uninduced=38%*
COc1ccc2oc(=O)c(-c3nc(C)cs3)cc2c1	x	x	i	x	x	x	x
CCN(CC)S(=O)(=O)c1cc(-c2nnc(-c3ccc(Br)cc3)o2)ccc1Br	-4	i	-9.4*	i	i	110*	0.16*
CCOc1ccc(NC(=O)N[C@@H](Cc2ccccc2)C(=O)O)cc1	-13	i	i	i	i	x	x
COc1cccc(NC(=S)N(CCc2c(C)[nH]c3ccc(C)cc23)Cc2cccs2)c1	-3	i	-11*	i	-14*	90*	0.14*	KCNK9 block conf=42%*;Kir21 sel=i;KCNK9 uninduced=43%*
COc1cccc(CNC(=O)C(Cc2ccccc2)n2cccc2)c1 (stereo not given)	-14	i	i	i	i	x	x	KCNK9 block conf=i;Kir21 sel=i;KCNK9 uninduced=i
Cc1cccc(Nc2nc(NCc3ccco3)nc(N)c2[N+](=O)[O-])c1	-9	i	i	i	i	x	x
O=C(CN1CCCC1)Nc1ccccc1C(=O)c1ccccc1	-12	i	i	i	i	x	x
CCc1cccc(OCC(=O)Nc2ccccc2N2CCCC2)c1	-10	i	-9.1*	i	i	120*	0.16*
CCOC(=O)c1ccc2c(c1)nc(COc1ccc3ccccc3c1)n2CC	-12	i	-10*	i	-13*	125*	0.13*	KCNK9 block conf=59%*;Kir21 sel=i;KCNK9 uninduced=44%*
Cc1ccsc1C(=O)NCCC(c1ccccc1)c1ccccc1	-4	i	-9*	i	i	105*	i
COCCN=c1scc(-c2cc(OC)ccc2OC)n1/N=C/c1c[nH]c2ccccc12	-14	i	i	i	i	x	x	KCNK9 block conf=i;Kir21 sel=i;KCNK9 uninduced=i
O=C(N/N=C/c1cc(Cl)c(O)c(Cl)c1)c1cc2c(ccc3ccccc32)o1	-28	12*	-11*	i	i	101*	0.15*
Cc1ccc(C(=O)N(CCc2ccccc2)Cc2ccccc2)cc1S(=O)(=O)N1CCCCC1	-13	i	-9.1*	i	-13*	103*	i	KCNK9 block conf=76%*;Kir21 sel=i;KCNK9 uninduced=30%*
N#CCSc1nnc(COc2cccc3ccccc23)n1-c1ccccc1	-15	i	i	i	i	x	x
COc1cc(C2SCC(=O)N2c2nnc(C34CC5CC(CC(C5)C3)C4)s2)cc(OC)c1OC (stereo not given)	-6	i	i	i	i	x	x	KCNK9 block conf=i;Kir21 sel=i;KCNK9 uninduced=i
Cc1cc(C)c2c(CN3CCC(C)CC3)cc(=O)oc2c1C	-4	i	-12*	i	i	103*	i
SMILES	hERG protect	KCNQ1 block	KCNK3 block	KCNQ1 pot	KCNK9 inh	KCNK3 inh conf	KCNK3 noninduced	others
CN(CCOc1ccc(Cl)cc1)Cc1cccc(S(=O)(=O)N(C)C)c1	-8	i	-9.2*	i	-9.7*	103*	i	KCNK9 block conf=45%*;Kir21 sel=i;KCNK9 uninduced=52%*
COc1ccc(OC)c(-c2cc(C(=O)Nc3ccccc3C(N)=O)c3ccccc3n2)c1	-18	i	-9.3*	i	i	111*	0.14*
O=C(NCC1COc2ccccc2O1)c1cc(S(=O)(=O)N2CCOCC2)c(Cl)cc1Cl (stereo not given)	x	x	i	x	x	x	x
CNc1cc(CSC)nc(SCc2ccc(Cl)cc2Cl)n1	-4	i	-9.2*	i	-12*	142*	0.15*	KCNK9 block conf=56%*;Kir21 sel=i;KCNK9 uninduced=50%*
NC(=O)C1CCN(Cc2cccc(OCc3ccccc3)c2)CC1	0	i	i	i	i	x	x
Cc1ccc(COc2ccccc2-c2cc(C(=O)N/N=C/c3cccnc3)[nH]n2)cc1	-15	i	-12*	i	-19*	118*	i	KCNK9 block conf=64%*;Kir21 sel=i;KCNK9 uninduced=26%*
O=C(O)CSc1c2c(nc3cc(C(=O)Nc4ccc(F)c(Cl)c4)ccc13)CCCC2	0	i	i	i	i	x	x
CCCCCCN=C1CC(C)(C)CC(=O)/C1=C(/O)CCC	-12	i	-10*	i	-18*	94*	i	KCNK9 block conf=66%*;Kir21 sel=i;KCNK9 uninduced=40%*
Cc1ccc(Cl)c(OCC(=O)Nc2ccccc2N2CCCCC2)c1	-14	i	-10*	i	i	123*	0.15*
Cc1c(OCC(=O)N2CCC(C(=O)O)CC2)ccc2c1oc(=O)c1ccccc12	-4	i	i	i	i	x	x
Cn1c(C(=O)N2CCc3ccccc3C2)cc2oc3ccccc3c21	-2	i	i	i	i	x	x
C=CCn1c(SCC(=O)Nc2ccccc2)nc2scc(-c3cccs3)c2c1=O	-5	i	-9.5*	i	-11*	114*	i	KCNK9 block conf=35%*;Kir21 sel=i;KCNK9 uninduced=34%*
CCC(=O)c1ccccc1OCCCN1CCC(Cc2ccccc2)CC1	-17	i	-10*	i	i	88*	0.13*	KCNK9 block conf=i;Kir21 sel=i;KCNK9 uninduced=i
Fc1cccc(Cc2noc(CN3CCCN(C4Cc5ccccc5C4)CC3)n2)c1	-14	i	i	i	i	x	x
CCC(C)(C)n1nnnc1C(c1ccccc1OC)N1CCN(C(=O)c2ccco2)CC1 (stereo not given)	-4	i	-13*	i	-14*	106*	i	KCNK9 block conf=68%*;Kir21 sel=i;KCNK9 uninduced=36%*
Cn1nc(C(F)(F)F)c(/C=N/OC(=O)c2ccccc2)c1SCc1ccc(Cl)cc1	-16	i	i	i	i	x	x

Bioassay records: PubChem BioAssay, Johns Hopkins Ion Channel Center
